Laboratory results published in ChEMBL document CHEMBL5143722, “Antimicrobial Peptides against Multidrug-Resistant Pseudomonas aeruginosa Biofilm from Cystic Fibrosis Patients” (J Med Chem, 2022).
Active and inactive are the calls of the source. The calls are words filed in the database; no cut-off is given here.

Legend:
[1] = tested on: Pseudomonas aeruginosa; assay: Antibiofilm activity against Pseudomonas aeruginosa clinical isolate 29 assessed as inhibition of biofilm formation at 1.56 uM incubated for 24 hrs by crystal violet staining based microtiter plate method; format: functional, organism-based
In short: (§1)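 Washed overnight cultures in BM2 medium at 1 × 10^6 CFU/mL with 2-fold serial peptide dilutions in a U-bottom 96-well plate. Incubated 24 h at 37 °C without agitation. Unattached cells washed off, then 0.1% crystal violet stain read at 590 nm. No-bacteria blanks. Biomass expressed as % of untreated biofilm. At least three biological repeats.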

[2] = tested on: Pseudomonas aeruginosa; assay: Antibiofilm activity against Pseudomonas aeruginosa clinical isolate 71 assessed as inhibition of biofilm formation at 1.56 uM incubated for 24 hrs by crystal violet staining based microtiter plate method; format: functional, organism-based; in short: as §1
[3] = tested on: Pseudomonas aeruginosa; assay: Antibiofilm activity against Pseudomonas aeruginosa clinical isolate 82 assessed as inhibition of biofilm formation at 1.56 uM incubated for 24 hrs by crystal violet staining based microtiter plate method; format: functional, organism-based; in short: as §1
[4] = tested on: Pseudomonas aeruginosa; assay: Antibiofilm activity against Pseudomonas aeruginosa clinical isolate 172 assessed as inhibition of biofilm formation at 1.56 uM incubated for 24 hrs by crystal violet staining based microtiter plate method; format: functional, organism-based; in short: as §1
[5] = tested on: Pseudomonas aeruginosa; assay: Antibiofilm activity against Pseudomonas aeruginosa clinical isolate 251 assessed as inhibition of biofilm formation at 1.56 uM incubated for 24 hrs by crystal violet staining based microtiter plate method; format: functional, organism-based; in short: as §1
[6] = tested on: Pseudomonas aeruginosa; assay: Induction of biofilm degradation of Pseudomonas aeruginosa clinical isolate 59 at 1.56 uM incubated for 1 hr by crystal violet staining analysis; format: functional
In short: (§2)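 Bacteria at 1 × 10^6 CFU/mL in BM2 grown static at 37 °C for 24 h to form biofilm. Wells rinsed of unattached cells, then exposed for 1 h to serial peptide dilutions (1.56–50 μM). Washed, stained with 0.1% crystal violet, A590 read. Biomass given as % of untreated biofilm; no-bacteria wells as blanks. At least three biological repeats.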

[7] = tested on: Pseudomonas aeruginosa; assay: Antibiofilm activity against Pseudomonas aeruginosa clinical isolate 82 in artificial sputum medium at 25 uM incubated for 24 hrs by resazurin staining based microtiter plate method relative to control; format: functional
In short: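 Overnight cultures were washed, resuspended in BM2 to OD ~0.05, and diluted 1:100 into artificial sputum medium (pH 6.9). Biofilms grew 3 days at 37 °C with aerobic agitation in 24-well plates. Peptides (12.5–100 μM) were then added for 24 h with agitation. Biofilm was disrupted with cellulase for 1 h at 37 °C. Resazurin (0.02%) was added for 1–2 h, fluorescence read at ex 530/em 590 nm, and viability expressed as % of untreated wells.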

[8] = tested on: Pseudomonas aeruginosa; assay: Bactericidal activity against Pseudomonas aeruginosa clinical isolate 24 derived from cystic fibrosis patient sputum assessed as killing rate at 10 uM measured after 1 hr by time-kill assay relative to control; format: functional
In short: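 Pooled CF patient sputum diluted 10-fold in 10 mM phosphate buffer (pH 7.0), centrifuged and 0.22 μm filtered. Bacteria at 10^6 CFU/mL in 10% sputum supernatant with 10 μM peptide for 1 h at 37 °C. Diluted and plated on LB agar; colonies counted against untreated plates.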

[9] = tested on: Pseudomonas aeruginosa; assay: Induction of biofilm degradation of Pseudomonas aeruginosa clinical isolate 24 derived from cystic fibrosis patient sputum at 1.56 to 50 uM by crystal violet based staining analysis; format: functional; details: dose 1.56-50 µM
In short: (§3)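 Biofilm grown from 1 × 10^6 CFU/mL in pooled CF patient sputum diluted 10-fold with BM2, static, 37 °C, 24 h. Unattached cells rinsed off, then serial peptide dilutions (1.56–50 μM) applied for 1 h. Washed and stained with 0.1% crystal violet, read at 590 nm. Reported as % of untreated biomass, with no-bacteria blanks.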

[10] = tested on: Pseudomonas aeruginosa; assay: Induction of biofilm degradation of Pseudomonas aeruginosa clinical isolate 46 derived from cystic fibrosis patient sputum at 1.56 to 50 uM by crystal violet based staining analysis; format: functional; details: dose 1.56-50 µM; in short: as §3
[11] = tested on: Pseudomonas aeruginosa; assay: Induction of biofilm degradation of Pseudomonas aeruginosa clinical isolate 29 at sub MIC concentration incubated for 1 hr by crystal violet staining analysis; format: functional; in short: as §2
[12] = tested on: Pseudomonas aeruginosa; assay: Induction of biofilm degradation of Pseudomonas aeruginosa clinical isolate 46 at sub MIC concentration incubated for 1 hr by crystal violet staining analysis; format: functional; in short: as §2

Structure (SMILES)	inhibition [1]	inhibition [2]	inhibition [3]	inhibition [4]	inhibition [5]	Activity [6]	Activity [7] [%]	Activity [8] [%]	Activity [9]	Activity [10]	Activity [11]	Activity [12]
CC(C)C[C@H](NC(=O)[C@H](CC(C)C)NC(=O)[C@H](CCCCN)NC(=O)[C@H](CC(C)C)NC(=O)[C@H](CC(C)C)NC(=O)[C@H](CCCCN)NC(=O)[C@H](CCCCN)NC(=O)[C@H](CC(C)C)NC(=O)[C@H](CC(C)C)NC(=O)[C@H](CCCCN)NC(=O)[C@H](CCCCN)NC(=O)[C@H](CC(C)C)NC(=O)[C@H](CC(C)C)NC(=O)[C@H](CCCCN)NC(=O)[C@@H](N)CC(C)C)C(N)=O	Active	Active	Active	Active	Active	Active	57.94	>97.91	Active	Active	–	–
CC(C)C[C@H](NC(=O)[C@H](CC(C)C)NC(=O)[C@H](CC(C)C)NC(=O)[C@H](CC(C)C)NC(=O)[C@H](CC(C)C)NC(=O)[C@H](CC(C)C)NC(=O)[C@H](CC(C)C)NC(=O)[C@H](CC(C)C)NC(=O)[C@H](CC(C)C)NC(=O)[C@H](CCCCN)NC(=O)[C@H](CCCCN)NC(=O)[C@@H](N)CCCCN)C(=O)N[C@@H](CCCCN)C(=O)N[C@@H](CCCCN)C(=O)N[C@@H](CCCCN)C(N)=O	–	–	–	–	–	–	–	–	–	–	Active	Active
